Source: ChEMBL document CHEMBL1150378, “Synthesis and in vitro antiprotozoal activities of water-soluble, inexpensive 3,7-bis(dialkylamino)phenoxazin-5-ium derivatives” (J Med Chem, 2008)

Columns and labels:
[1] = system: Trypanosoma brucei rhodesiense; assay: Antitrypanosomal activity against Trypanosoma brucei rhodesiense STIB900; type: functional, organism-based
In short: (§1)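 Test compounds were made up as 10 mg/mL stocks in 100% DMSO, warmed or sonicated to dissolve, then diluted in serum-free medium and brought to working concentration in complete medium without hypoxanthine. DMSO was at most 1% in the top-concentration wells. IC50 was determined by previously described methods, with values from two replicate experiments. Reference drugs were chloroquine, melarsoprol, benznidazole, miltefosine and podophyllotoxin (L6).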

[2] = system: L6; assay: Cytotoxicity against rat L6 cells; type: cell-based; in short: as §1
[3] = system: Trypanosoma cruzi; assay: Antitrypanosomal activity against Trypanosoma cruzi Tulahuen C2C4; type: functional, organism-based; in short: as §1
[4] = system: Plasmodium falciparum; assay: Antiplasmodial activity against chloroquine and pyrimethamine-resistant Plasmodium falciparum K1; type: functional, organism-based
In short: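 Compounds were prepared as 10 mg/mL DMSO stocks, diluted in serum-free medium, then brought to test concentrations in complete medium without hypoxanthine. DMSO was at most 1% in the top-concentration wells. IC50 values come from two replicate experiments, with chloroquine as the reference standard. Rat L6 myoblast IC50 served for the selectivity index.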

[5] = Selectivity index, Ratio of IC50 for rat L6 cells to IC50 for Trypanosoma brucei rhodesiense STIB900; type: functional
In short: (§2)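 Selectivity index is the L6 myoblast cytotoxicity IC50 divided by the IC50 against the respective parasite. Both IC50 values come from two replicate experiments, with compounds diluted from 10 mg/mL DMSO stocks and final DMSO at most 1%.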

[6] = system: Leishmania donovani; assay: Antileishmanial activity against Leishmania donovani MHOM-ET-67/L82 axenic amastigotes; type: functional, organism-based; in short: as §1
[7] = Selectivity index, Ratio of IC50 for rat L6 cells to IC50 for Leishmania donovani MHOM-ET-67/L82 axenic amastigotes; type: functional; in short: as §2
[8] = Selectivity index, Ratio of IC50 for rat L6 cells to IC50 for Plasmodium falciparum K1; type: functional; in short: as §2
[9] = Selectivity index, Ratio of IC50 for rat L6 cells to IC50 for Trypanosoma cruzi Tulahuen C2C4; type: functional; in short: as §2

For `CCN(CC)c1ccc2nc3ccc(N4CCCCC4)cc3[o+]c2c1.[Cl-]`, the IC50 [1] was 245 nM, the IC50 [2] was 6430 nM and the IC50 [3] was 48 nM. The IC50 [4] was 3 nM, the “Ratio IC50” value [5] was 26.3 and the IC50 [6] was 1440 nM. The “Ratio IC50” value [7] was 4.5, the “Ratio IC50” value [8] was 2390 and the “Ratio IC50” value [9] was 132.8.

`CCN(CC)c1ccc2nc3ccc(N4CCCC4)cc3[o+]c2c1.[Cl-]` showed an IC50 [1] of 168 nM, an IC50 [2] of 7770 nM and an IC50 [3] of 56 nM. For the same compound, the IC50 [4] was 6 nM, the “Ratio IC50” value [5] was 46.3 and the IC50 [6] was 654 nM. The “Ratio IC50” value [7] was 11.9, the “Ratio IC50” value [8] was 1390 and the “Ratio IC50” value [9] was 139.

`O=C(Cn1ccnc1[N+](=O)[O-])NCc1ccccc1` [BENZNIDAZOLE] showed an IC50 [3] of 866 nM.

For `CCCN(CCC)c1ccc2nc3ccc(N(CCC)CCC)cc3[o+]c2c1.[Cl-]`, the IC50 [1] was 23 nM, the IC50 [2] was 400 nM and the IC50 [3] was 17 nM. The IC50 [4] was 2 nM, the “Ratio IC50” value [5] was 17.4 and the IC50 [6] was 2 nM. For the same compound, the “Ratio IC50” value [7] was 165, the “Ratio IC50” value [8] was 165 and the “Ratio IC50” value [9] was 23.6.

Work on `CCCCN(CCCC)c1ccc2nc3ccc(N4CCCCC4)cc3[o+]c2c1.[Cl-]` yielded an IC50 [1] of 269 nM, an IC50 [2] of 90 nM and an IC50 [3] of 58 nM. For the same compound, the IC50 [4] was 7 nM, the “Ratio IC50” value [5] was 0.3 and the IC50 [6] was 2 nM. The “Ratio IC50” value [7] was 37, the “Ratio IC50” value [8] was 12.3 and the “Ratio IC50” value [9] was 1.5.

`CCCN(CCC)c1ccc2nc3ccc(N4CCCCC4)cc3[o+]c2c1.[Cl-]` showed an IC50 [1] of 238 nM, an IC50 [2] of 790 nM and an IC50 [3] of 23 nM. The IC50 [4] was 8 nM, the “Ratio IC50” value [5] was 3.3 and the IC50 [6] was 98 nM. The “Ratio IC50” value [7] was 8.1, the “Ratio IC50” value [8] was 105.3 and the “Ratio IC50” value [9] was 35.1.

`[Cl-].c1cc2nc3ccc(N4CCCC4)cc3[o+]c2cc1N1CCCC1` gave an IC50 [1] of 160 nM, an IC50 [2] of 3930 nM and an IC50 [3] of 121 nM. For the same compound, the IC50 [4] was 3 nM, the “Ratio IC50” value [5] was 24.6 and the IC50 [6] was 37 nM. The “Ratio IC50” value [7] was 107.7, the “Ratio IC50” value [8] was 1400 and the “Ratio IC50” value [9] was 32.6.

Compound `[Cl-].c1cc2nc3ccc(N4CCCCC4)cc3[o+]c2cc1N1CCCCC1` has an IC50 [1] of 154 nM, an IC50 [2] of 5470 nM and an IC50 [3] of 81 nM. For the same compound, the IC50 [4] was 5 nM, the “Ratio IC50” value [5] was 35.6 and the IC50 [6] was 1140 nM. The “Ratio IC50” value [7] was 4.8, the “Ratio IC50” value [8] was 1050 and the “Ratio IC50” value [9] was 67.7.

`CCCN(CCC)c1ccc2nc3ccc(N4CCCC4)cc3[o+]c2c1.[Cl-]` showed an IC50 [1] of 16 nM, an IC50 [2] of 920 nM and an IC50 [3] of 36 nM. The IC50 [4] was 3 nM, the “Ratio IC50” value [5] was 59.2 and the IC50 [6] was 16 nM. For the same compound, the “Ratio IC50” value [7] was 59.2, the “Ratio IC50” value [8] was 355 and the “Ratio IC50” value [9] was 25.4.

Work on `CN(C)c1ccc2nc3ccc(N4CCCC4)cc3[o+]c2c1.[Cl-]` yielded an IC50 [1] of 91 nM, an IC50 [2] of 13100 nM and an IC50 [3] of 258 nM. For the same compound, the IC50 [4] was 6 nM, the “Ratio IC50” value [5] was 144.4 and the IC50 [6] was 1710 nM. For the same compound, the “Ratio IC50” value [7] was 7.7, the “Ratio IC50” value [8] was 2166.5 and the “Ratio IC50” value [9] was 51.

Work on `[Cl-].c1cc2nc3ccc(N4CCOCC4)cc3[o+]c2cc1N1CCOCC1` yielded an IC50 [1] of 8740 nM, an IC50 [2] of 28600 nM and an IC50 [3] of 7090 nM. The IC50 [4] was 431 nM, the “Ratio IC50” value [5] was 3.3 and the IC50 [6] was 5180 nM. The “Ratio IC50” value [7] was 5.5, the “Ratio IC50” value [8] was 66.5 and the “Ratio IC50” value [9] was 4.

Compound `CCCCCCCCCCCCCCCCOP(=O)([O-])OCC[N+](C)(C)C` [MILTEFOSINE] has an IC50 [6] of 280 nM.

In the case of `CN(C)c1ccc2nc3ccc(N4CCSCC4)cc3[o+]c2c1.[Cl-]`, the IC50 [1] is reported as 5470 nM, the IC50 [2] is reported as 22200 nM and the IC50 [3] is reported as 608 nM. For the same compound, the IC50 [4] was 6 nM, the “Ratio IC50” value [5] was 4.1 and the IC50 [6] was 14400 nM. The “Ratio IC50” value [7] was 1.5, the “Ratio IC50” value [8] was 4022.5 and the “Ratio IC50” value [9] was 36.6.

`CCN(CC)c1ccc2nc3ccc(N4CCSCC4)cc3[o+]c2c1.[Cl-]` gave an IC50 [1] of 1610 nM, an IC50 [2] of 21700 nM and an IC50 [3] of 154 nM. The IC50 [4] was 8 nM, the “Ratio IC50” value [5] was 13.5 and the IC50 [6] was 1000 nM. The “Ratio IC50” value [7] was 21.6, the “Ratio IC50” value [8] was 2822 and the “Ratio IC50” value [9] was 141.1.

`CCCN(CCC)c1ccc2nc3ccc(N4CCSCC4)cc3[o+]c2c1.[Cl-]` showed an IC50 [1] of 1510 nM, an IC50 [2] of 7010 nM and an IC50 [3] of 163 nM. The IC50 [4] was 7 nM, the “Ratio IC50” value [5] was 4.6 and the IC50 [6] was 1170 nM. For the same compound, the “Ratio IC50” value [7] was 6, the “Ratio IC50” value [8] was 976.7 and the “Ratio IC50” value [9] was 43.1.

Compound `CN(C)c1ccc2nc3ccc(N4CCCCC4)cc3[o+]c2c1.[Cl-]` has an IC50 [1] of 843 nM, an IC50 [2] of 22500 nM and an IC50 [3] of 174 nM. For the same compound, the IC50 [4] was 3 nM, the “Ratio IC50” value [5] was 26.7 and the IC50 [6] was 1660 nM. The “Ratio IC50” value [7] was 13.6, the “Ratio IC50” value [8] was 7740 and the “Ratio IC50” value [9] was 129.

Work on `CCN(CC)c1ccc2nc3ccc(N(CC)CC)cc3[o+]c2c1.[Cl-]` yielded an IC50 [1] of 228 nM, an IC50 [2] of 6700 nM and an IC50 [3] of 36 nM. The IC50 [4] was 3 nM, the “Ratio IC50” value [5] was 29.4 and the IC50 [6] was 214 nM. The “Ratio IC50” value [7] was 31.3, the “Ratio IC50” value [8] was 2410 and the “Ratio IC50” value [9] was 185.4.

For `CCCCCCN(CCCCCC)c1ccc2nc3ccc(N4CCCCC4)cc3[o+]c2c1.[Cl-]`, the IC50 [1] was 14 nM, the IC50 [2] was 200 nM and the IC50 [3] was 21 nM. The IC50 [4] was 4 nM, the “Ratio IC50” value [5] was 13.7 and the IC50 [6] was 14 nM. For the same compound, the “Ratio IC50” value [7] was 13.7, the “Ratio IC50” value [8] was 48 and the “Ratio IC50” value [9] was 9.6.

For `CN(C)c1ccc2nc3ccc(N4CCOCC4)cc3[o+]c2c1.[Cl-]`, the IC50 [1] was 2590 nM, the IC50 [2] was 49800 nM and the IC50 [3] was 5060 nM. The IC50 [4] was 23 nM, the “Ratio IC50” value [5] was 19.2 and the IC50 [6] was 1060 nM. For the same compound, the “Ratio IC50” value [7] was 47.2, the “Ratio IC50” value [8] was 2153.9 and the “Ratio IC50” value [9] was 9.8.

With `CCN(CC)c1ccc2nc3ccc(N4CCOCC4)cc3[o+]c2c1.[Cl-]` the IC50 [1] was 4070 nM, the IC50 [2] was 40100 nM and the IC50 [3] was 2940 nM. For the same compound, the IC50 [4] was 29 nM, the “Ratio IC50” value [5] was 9.9 and the IC50 [6] was 16300 nM. For the same compound, the “Ratio IC50” value [7] was 2.5, the “Ratio IC50” value [8] was 1363.6 and the “Ratio IC50” value [9] was 13.6.

With `COc1cc([C@@H]2c3cc4c(cc3[C@H](O)[C@H]3COC(=O)[C@H]23)OCO4)cc(OC)c1OC` [PODOFILOX] the IC50 [2] was 20 nM.

Compound `CCCN(CCC)c1ccc2nc3ccc(N4CCOCC4)cc3[o+]c2c1.[Cl-]` has an IC50 [1] of 871 nM, an IC50 [2] of 19300 nM and an IC50 [3] of 406 nM. For the same compound, the IC50 [4] was 5 nM, the “Ratio IC50” value [5] was 22.2 and the IC50 [6] was 754 nM. The “Ratio IC50” value [7] was 25.6, the “Ratio IC50” value [8] was 3883 and the “Ratio IC50” value [9] was 47.6.

With `CCCCCN(CCCCC)c1ccc2nc3ccc(N4CCCCC4)cc3[o+]c2c1.[Cl-]` the IC50 [1] was 22 nM, the IC50 [2] was 140 nM and the IC50 [3] was 15 nM. The IC50 [4] was 2 nM, the “Ratio IC50” value [5] was 6.3 and the IC50 [6] was 2 nM. The “Ratio IC50” value [7] was 63, the “Ratio IC50” value [8] was 63 and the “Ratio IC50” value [9] was 9.
